{"source": "ChEMBL document CHEMBL4513216", "about": "“Probing the Open Global Health Chemical Diversity Library for Multistage-Active Starting Points for Next-Generation Antimalarials” (ACS Infect Dis, 2020)", "data": [{"assay": "Toxicity liver stage against HepG2, at 10uM", "format": "cell-based", "design": "test concentration 10 uM, cell line HepG2-A16-CD81EGFP", "details": "human, HepG2-A16-CD81EGFP cells; read-out: INHIBITION", "summary_of_the_method": "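Uninfected HepG2-A16-CD81EGFP cells, 3 × 10^3 per well, 1536-well, plated on prespotted compound at 10 μM final, parasite-free screening media added to match infected plates; puromycin 10 μM positive, DMSO 0.5% negative; run in parallel with 48 h PbLuc assay at 37 °C, 5% CO2; viability by CellTiter-Glo luminescence, normalized to controls.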", "units": {"cytotoxicity at 10 µM": "%"}, "values": [{"compound": "COc1ccc(Nc2c[nH]c(=O)[nH]c2=O)cc1", "cytotoxicity at 10 µM": 14.2}, {"compound": "O=C(Cc1csc(-c2ccccc2Cl)n1)NCc1cccc(C(=O)O)c1", "cytotoxicity at 10 µM": -3.67}, {"compound": "CN(C)CCN1CCN(C)C2(CCN(c3nccs3)CC2)C1=O", "cytotoxicity at 10 µM": -1.92}, {"compound": "Cc1nnc([C@H]2C[C@H]3OCC[C@H]3N(S(=O)(=O)CC(C)C)C2)o1", "cytotoxicity at 10 µM": -5.27}, {"compound": "O=C(C1CC=CC1)N1CC[C@@H]2O[C@@H](COCC3CCOCC3)CC[C@@H]21", "cytotoxicity at 10 µM": 5.51}, {"compound": "COc1cc(-c2n[nH]c(CO)n2)cc(OC)c1OC", "cytotoxicity at 10 µM": -4.91}, {"compound": "CN(CCc1ccccc1)Cc1c(C2CCOCC2)[nH]c2ncccc12", "cytotoxicity at 10 µM": 4.21}, {"compound": "CC(C)(C)NC(=O)C1(Cc2ccccc2-c2ccncc2)CCOCC1", "cytotoxicity at 10 µM": -6.99}, {"compound": "COCC(=O)N1CCC(c2csc(NC(C)=O)n2)CC1", "cytotoxicity at 10 µM": -28.6}, {"compound": "CC(=O)N1CCC(Cc2cnc(-n3ccnc3)cn2)CC1", "cytotoxicity at 10 µM": -38.8}, {"compound": "Cc1nc(Nc2nnc(C)s2)cc(C2CCCN2c2ccncc2)n1", "note": "(stereo not given)", "cytotoxicity at 10 µM": -9.99}, {"compound": "COCCC(=O)N1CCCC1c1nccc(C)n1", "note": "(stereo not given)", "cytotoxicity at 10 µM": -19.2}, {"compound": "C=Cn1ncc(CN2CCc3nc(-c4ccncc4)nc(O)c3C2)c1C", "cytotoxicity at 10 µM": -4.45}, {"compound": "CCCc1cc(C(=O)NC(c2ccccc2)c2n[nH]c(C)n2)[nH]n1", "note": "(stereo not given)", "cytotoxicity at 10 µM": 2.99}, {"compound": "O=C(NCc1ccnc(OCC(F)(F)F)c1)NCC1CCOC1", "note": "(stereo not given)", "cytotoxicity at 10 µM": -3.22}, {"compound": "O=C(c1cc[nH]n1)N1CCN(C(c2ccccc2)C(F)(F)F)CC1", "note": "(stereo not given)", "cytotoxicity at 10 µM": -6.36}, {"compound": "C(=C\\c1ccccc1)/CNCC1CCc2nncn2C1", "note": "(stereo not given)", "cytotoxicity at 10 µM": 16.8}, {"compound": "CN1CCN(C)C(CNC(=O)N(C)Cc2ccccc2Cl)C1", "note": "(stereo not given)", "cytotoxicity at 10 µM": 0.339}, {"compound": "Cc1ccc(CNC(=O)c2ccc(=O)n(C)n2)c(OCC2CC2)c1", "cytotoxicity at 10 µM": -5.92}, {"compound": "COc1ccc(CN(C)C(=O)CN2CC(n3cc(C)cn3)C2)cc1F", "cytotoxicity at 10 µM": 1.59}, {"compound": "O=C(OCCNc1ncccn1)c1ccc(Br)s1", "cytotoxicity at 10 µM": -2.64}, {"compound": "O=C(c1ccoc1)N(Cc1cccnc1)C1CC1", "cytotoxicity at 10 µM": -13.2}, {"compound": "Cc1ccc(C(=O)NCc2cccnc2-n2cncn2)cc1S(C)(=O)=O", "cytotoxicity at 10 µM": 4.5}, {"compound": "Cc1noc(C(C)N2CCN(CCC(=O)N3CCOCC3)CC2)n1", "note": "(stereo not given)", "cytotoxicity at 10 µM": -0.0308}, {"compound": "COCCOCCNC(=O)C(C)Oc1ccccc1C(F)(F)F", "note": "(stereo not given)", "cytotoxicity at 10 µM": 0.295}, {"compound": "CC(NCCN1CCN(C(=O)C2CCCC2)CC1)c1cnn(C)c1", "note": "(stereo not given)", "cytotoxicity at 10 µM": -4.59}, {"compound": "Cc1ccc(CN(C(=O)C(C)S(C)(=O)=O)C2CC2)cc1C", "note": "(stereo not given)", "cytotoxicity at 10 µM": 3.28}, {"compound": "CC1CCC(NC(=O)NCC(C)(C)CCS(C)(=O)=O)CC1", "note": "(stereo not given)", "cytotoxicity at 10 µM": 9.61}, {"compound": "COc1c(C)cnc(CN2CCCC(c3noc(C4CC4)n3)C2)c1C", "note": "(stereo not given)", "cytotoxicity at 10 µM": -1.62}, {"compound": "Cc1ccc(S(=O)(=O)N(CC2CCOC2)C2CC2)cc1N(C)C", "note": "(stereo not given)", "cytotoxicity at 10 µM": -9.77}, {"compound": "COc1c(C(=O)N2CCC(COCc3ccccc3)C2)c(C)nn1C", "note": "(stereo not given)", "cytotoxicity at 10 µM": 7.39}, {"compound": "CCCc1nnc(NC(=O)N2CCCC(NC(C)=O)C2)s1", "note": "(stereo not given)", "cytotoxicity at 10 µM": 5.41}, {"compound": "O=C1CCCN1C1CCN(S(=O)(=O)CCOc2ccc(F)cc2)CC1", "cytotoxicity at 10 µM": 5.94}, {"compound": "CC(c1ccco1)N(C)Cc1cccc(C(=O)Nc2nccn2C)c1", "note": "(stereo not given)", "cytotoxicity at 10 µM": -7.33}, {"compound": "CC(C)c1nc(CN(C)C(=O)[C@H](N)Cc2ccc(Cl)cc2)cs1", "cytotoxicity at 10 µM": -154}, {"compound": "Cc1ccc(C(N)=O)c(N2Cc3cnc(C(C)(C)C)nc3C2)n1", "cytotoxicity at 10 µM": 8.05}, {"compound": "C[C@@H]1CN(c2ccc(Cl)cn2)CC[C@@]1(O)C1CCOCC1", "cytotoxicity at 10 µM": -2.54}, {"compound": "Cc1cc(C)nc(N2CCCC(c3nccn3CCCN(C)C)C2)c1", "note": "(stereo not given)", "cytotoxicity at 10 µM": -7.97}, {"compound": "Cc1noc(-c2ccc(N3CCN(Cc4ncccc4C)CC3)nc2)n1", "cytotoxicity at 10 µM": -3.35}, {"compound": "O=C(c1ccc(C2CCCN2C(=O)c2ccoc2)s1)N1CCOCC1", "note": "(stereo not given)", "cytotoxicity at 10 µM": -156}, {"compound": "Cc1nn(C)c(C)c1C1CCCN1C(=O)c1ccc(N(C)C)nc1", "note": "(stereo not given)", "cytotoxicity at 10 µM": -7.19}, {"compound": "Cn1nnc2c1CCN(Cc1ccncc1)C2COCc1ccccc1", "note": "(stereo not given)", "cytotoxicity at 10 µM": -134}, {"compound": "CN(C)c1cc(NCc2cnc3n2CCN(CC2CC2)CC3)ncn1", "cytotoxicity at 10 µM": -2.57}, {"compound": "O=C(c1cnc2n1CCN(Cc1ccccc1)C2)N1CCCC1", "cytotoxicity at 10 µM": -73.9}, {"compound": "Cc1ccc(N2CCCC3(COCCN(c4ccccn4)C3)C2)nn1", "note": "(stereo not given)", "cytotoxicity at 10 µM": -119}]}]}
